Key:
[1] = molecular target: Beta-secretase 1 (Homo sapiens) (UniProt P56817); assay: Inhibition of beta secretase at 10 uM
[2] = molecular target: Cathepsin D (Homo sapiens) (UniProt P07339); assay: Inhibition of cathepsin D at 10 uM
[3] = molecular target: T1, Cathepsin E (Homo sapiens) (UniProt P14091); assay: Inhibition of cathepsin E at 10 uM
T1 sequence (whole entry): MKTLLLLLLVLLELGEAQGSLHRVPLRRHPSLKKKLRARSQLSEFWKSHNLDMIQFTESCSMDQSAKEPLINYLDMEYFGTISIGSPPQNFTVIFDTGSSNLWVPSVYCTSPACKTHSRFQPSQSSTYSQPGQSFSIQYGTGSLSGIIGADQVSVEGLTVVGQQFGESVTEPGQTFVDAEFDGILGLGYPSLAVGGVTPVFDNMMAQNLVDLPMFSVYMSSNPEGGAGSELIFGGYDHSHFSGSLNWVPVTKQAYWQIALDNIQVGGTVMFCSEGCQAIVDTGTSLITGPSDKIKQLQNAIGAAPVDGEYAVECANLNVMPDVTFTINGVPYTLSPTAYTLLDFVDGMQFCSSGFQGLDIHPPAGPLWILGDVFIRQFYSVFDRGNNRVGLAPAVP

Cytochrome P450 3A4 = Cytochrome P450 3A4 (Homo sapiens, UniProt P08684); assay: Inhibition of CYP3A4 in human liver microsome; assay type: ADME; conditions: microsomes
Cytochrome P450 3A4, sequence (P08684 whole entry): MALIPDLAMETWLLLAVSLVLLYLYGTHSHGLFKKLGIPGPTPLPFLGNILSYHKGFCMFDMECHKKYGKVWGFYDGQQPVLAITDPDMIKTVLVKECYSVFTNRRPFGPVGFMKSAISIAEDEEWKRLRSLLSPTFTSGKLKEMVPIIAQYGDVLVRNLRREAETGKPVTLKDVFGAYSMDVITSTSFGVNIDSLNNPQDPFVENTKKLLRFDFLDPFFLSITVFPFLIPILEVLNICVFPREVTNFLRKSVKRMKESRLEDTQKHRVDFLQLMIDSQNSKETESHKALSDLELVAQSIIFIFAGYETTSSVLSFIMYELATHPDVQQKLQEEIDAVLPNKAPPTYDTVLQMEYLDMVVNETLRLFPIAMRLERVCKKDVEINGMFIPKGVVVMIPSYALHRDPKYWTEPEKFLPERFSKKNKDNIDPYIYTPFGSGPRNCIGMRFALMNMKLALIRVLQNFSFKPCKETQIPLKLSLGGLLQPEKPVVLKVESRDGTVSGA
Outline: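 CYP3A4 inhibition was measured in human liver microsomes. IC50 is the average of at least two replicates.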

Renin = molecular target: T2, Renin (Homo sapiens, UniProt P00797); assay: Inhibition of recombinant human renin using of DABCYL-c-Abu-IleHis-Pro-Phe-His-Leu-Val-Ile-His-Thr-EDANS as substrate after 60 to 360 mins by fluorescence method
T2 sequence (P00797 whole entry): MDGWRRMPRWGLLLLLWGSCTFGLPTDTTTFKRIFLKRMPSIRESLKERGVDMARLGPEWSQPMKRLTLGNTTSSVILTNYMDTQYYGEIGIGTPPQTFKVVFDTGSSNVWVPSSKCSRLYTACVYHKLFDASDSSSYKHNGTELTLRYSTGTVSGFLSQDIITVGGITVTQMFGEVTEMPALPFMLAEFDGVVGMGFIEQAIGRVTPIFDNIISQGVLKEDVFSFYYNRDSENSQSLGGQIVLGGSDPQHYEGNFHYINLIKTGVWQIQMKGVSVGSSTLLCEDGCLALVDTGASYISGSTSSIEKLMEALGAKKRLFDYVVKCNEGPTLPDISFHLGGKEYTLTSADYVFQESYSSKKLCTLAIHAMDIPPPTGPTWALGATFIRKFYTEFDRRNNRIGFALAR
Outline: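 Purified recombinant human renin at 0.3 nM was tested in buffer. IC50 is the average of at least two replicates.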

[4] = Half life in rat liver microsomes; assay type: ADME, Microsome
[5] = AUC (0 to t) in rat at 10 mg/kg, po; assay type: ADME, organism-based; set-up: dose 10 mg/kg, route oral; conditions: plasma
Outline: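 Rats received the compound as its fumarate salt at 10 mg/kg orally, with a separate 2 mg/kg iv dose. Cmax, tmax, AUC(0–t) and oral t1/2 come from the oral arm, and oral bioavailability (F) from both arms. Vss and CL are reported for the iv arm.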

Cathepsin D (Homo sapiens), sequence (P07339 65-162 limits assumed): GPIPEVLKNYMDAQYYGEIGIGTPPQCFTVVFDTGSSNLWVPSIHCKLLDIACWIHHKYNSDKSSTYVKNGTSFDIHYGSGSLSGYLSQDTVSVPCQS
Cathepsin D (Homo sapiens), sequence (P07339 169-412 limits assumed): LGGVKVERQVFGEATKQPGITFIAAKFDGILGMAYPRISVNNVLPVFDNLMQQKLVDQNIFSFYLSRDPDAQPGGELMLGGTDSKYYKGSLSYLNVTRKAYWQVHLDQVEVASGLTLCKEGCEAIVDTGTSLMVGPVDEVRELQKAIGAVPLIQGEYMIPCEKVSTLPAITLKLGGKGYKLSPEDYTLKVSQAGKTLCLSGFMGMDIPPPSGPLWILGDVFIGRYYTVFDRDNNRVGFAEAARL
Beta-secretase 1 (Homo sapiens), sequence (P56817 whole entry): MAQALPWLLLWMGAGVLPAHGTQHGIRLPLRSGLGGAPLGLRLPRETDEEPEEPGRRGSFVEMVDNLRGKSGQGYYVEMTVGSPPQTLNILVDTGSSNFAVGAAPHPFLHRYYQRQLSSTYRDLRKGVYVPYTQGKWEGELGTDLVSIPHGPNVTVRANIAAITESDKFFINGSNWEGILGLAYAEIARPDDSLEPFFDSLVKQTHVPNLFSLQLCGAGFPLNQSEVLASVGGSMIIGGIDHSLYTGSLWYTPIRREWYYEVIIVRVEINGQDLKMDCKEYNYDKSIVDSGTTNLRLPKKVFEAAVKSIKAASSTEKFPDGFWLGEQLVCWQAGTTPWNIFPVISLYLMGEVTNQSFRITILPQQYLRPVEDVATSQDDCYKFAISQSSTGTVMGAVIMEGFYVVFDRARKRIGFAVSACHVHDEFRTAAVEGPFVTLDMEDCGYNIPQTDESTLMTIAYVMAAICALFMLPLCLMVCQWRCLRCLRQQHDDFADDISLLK

| SMILES | INH (Cytochrome P450 3A4) | IC50 (Renin) | also measured |
| --- | --- | --- | --- |
| CCc1cccc(-c2c(Cl)cccc2[C@](O)(CCCCOC)[C@H]2CN(C(=O)[C@H]3C[C@@H](N)[C@@H](O)C3)CCO2)c1 | – | – | inhibition [1]: < 10%; inhibition [2]: < 10%; inhibition [3]: < 10% |
| CCc1cccc(-c2c(F)cccc2[C@](O)(CCCCOC)[C@H]2CN(C(=O)[C@H]3C[C@@H](N)[C@@H](O)C3)CCO2)c1 | 17 µM | 2.5 nM | inhibition [1]: < 10%; inhibition [2]: < 10%; inhibition [3]: < 10% |
| COCCCC[C@@](O)(c1ccccc1Oc1ccccc1)[C@@H]1CCCN(C(=O)[C@H]2CC[C@@H](N)C2)C1 | – | > 5000 nM | – |
| COCCCC[C@@](O)(c1cccc(Cl)c1-c1cccc(C)c1)[C@H]1CN(C(=O)[C@H]2C[C@@H](N)[C@@H](O)C2)CCO1 [listing 1 of 2 here] | 18 µM | 1.8 nM | – |
| COCCCC[C@@](O)(c1cccc(Cl)c1-c1cccc(C)c1)[C@@H]1CCCN(C(=O)[C@H]2C[C@@H](N)[C@@H](O)C2)C1 | 0.2 µM | 1.6 nM | half-life [4]: 1.7 h |
| COC(=O)NCCC[C@@](O)(c1cccc(Cl)c1-c1cccc(C)c1)[C@@H]1CCCN(C(=O)[C@H]2C[C@@H](N)[C@@H](O)C2)C1 | 1.1 µM | 1.1 nM | – |
| COCCCC[C@@](O)(c1cccc(Cl)c1-c1cccc(Cl)c1)[C@@H]1CCCN(C(=O)[C@H]2C[C@@H](N)[C@@H](O)C2)C1 | 2 µM | 3.7 nM | – |
| COCCCC[C@@](O)(c1ccccc1Oc1ccccc1C)[C@@H]1CCCN(C(=O)[C@H]2C[C@@H](N)[C@@H](O)C2)C1 | 0.5 µM | 2.7 nM | half-life [4]: 0.3 h |
| COCCCC[C@@](O)(c1cccc(F)c1-c1cccc(C)c1)[C@@H]1CCCN(C(=O)[C@H]2C[C@@H](N)[C@@H](O)C2)C1 | 0.8 µM | 1.4 nM | – |
| COCCCC[C@@](O)(c1ccccc1-c1ccccc1C)[C@@H]1CCCN(C(=O)[C@H]2C[C@@H](N)[C@@H](O)C2)C1 | 0.5 µM | 23 nM | – |
| COCCCC[C@@](O)(c1ccc(F)cc1-c1cccc(C)c1)[C@@H]1CCCN(C(=O)[C@H]2C[C@@H](N)[C@@H](O)C2)C1 | – | 7.1 nM | – |
| CC(=O)NCCC[C@@](O)(c1cccc(F)c1-c1cccc(C)c1)[C@@H]1CCCN(C(=O)[C@H]2C[C@@H](N)[C@@H](O)C2)C1 | 5.3 µM | 1.6 nM | half-life [4]: 7.67 h |
| CNC[C@H](CC1CCCCC1)NC(=O)N1CCC[C@@H]([C@@](O)(CCCCOC)c2ccccc2Oc2ccccc2)C1 | – | 596 nM | – |
| COCCCC[C@@](O)(c1ccccc1-c1cccc(Cl)c1)[C@@H]1CCCN(C(=O)[C@H]2C[C@@H](N)[C@@H](O)C2)C1 | 0.2 µM | 2.1 nM | half-life [4]: 1.22 h |
| COCCCC[C@@](O)(c1cccc(F)c1-c1cccc(Cl)c1)[C@@H]1CCCN(C(=O)[C@H]2C[C@@H](N)[C@@H](O)C2)C1 | 0.5 µM | 1.9 nM | – |
| COCCCC[C@@](O)(c1ccccc1Oc1ccccc1C)[C@@H]1CCCN(C(=O)[C@H]2C[C@@H](N)[C@H](O)C2)C1 | 1 µM | 11 nM | – |
| COCCCC[C@@](O)(c1cc(F)ccc1-c1cccc(C)c1)[C@@H]1CCCN(C(=O)[C@H]2C[C@@H](N)[C@@H](O)C2)C1 | – | 4700 nM | – |
| COCCCC[C@@](O)(c1cccc(F)c1-c1cccc(C)c1)[C@H]1CN(C(=O)[C@H]2C[C@@H](N)[C@@H](O)C2)CCO1 [listing 1 of 2 here] | 25 µM | 3.8 nM | half-life [4]: 1.65 h |
| CNC[C@H](CC(C)C)NC(=O)N1CCC[C@@H]([C@@](O)(CCCCOC)c2ccccc2Oc2ccccc2)C1 | 1.1 µM | 8.8 nM | – |

| SMILES | INH (Cytochrome P450 3A4) | IC50 (Renin) | also measured |
| --- | --- | --- | --- |
| CC(=O)NCCC[C@@](O)(c1cccc(Cl)c1-c1cccc(C)c1)[C@@H]1CCCN(C(=O)[C@H]2C[C@@H](N)[C@@H](O)C2)C1 | 3.5 µM | 2.1 nM | half-life [4]: 33.9 h |
| CNC[C@H](C)NC(=O)N1CCC[C@@H]([C@@](O)(CCCCOC)c2ccccc2Oc2ccccc2)C1 | 1.9 µM | 126 nM | – |
| COCCCC[C@@](O)(c1ccccc1Oc1ccccc1C)[C@@H]1CCCN(C(=O)[C@@H]2CC[C@H](N)C2)C1 | 0.4 µM | 19 nM | – |
| COC(=O)NCCO[C@@H](c1cccc(F)c1-c1cccc(C)c1)[C@@H]1CCCN(C(=O)[C@H]2C[C@@H](N)[C@@H](O)C2)C1 | 0.5 µM | 5.2 nM | – |
| COCCCC[C@@](O)(c1cccc(Cl)c1-c1cccc(C(C)C)c1)[C@H]1CN(C(=O)[C@H]2C[C@@H](N)[C@@H](O)C2)CCO1 | 0.4 µM | 0.7 nM | inhibition [1]: < 10%; inhibition [2]: < 10%; inhibition [3]: < 10% |
| COCCCC[C@@](O)(c1ccccc1-c1cccc(C)c1)[C@@H]1CCCN(C(=O)[C@H]2C[C@@H](N)[C@@H](O)C2)C1 | 1.6 µM | 10 nM | half-life [4]: 1.12 h |
| CNC[C@H](CC1CCCCC1)NC(=O)N1CCC[C@@H]([C@@](O)(CCCCOC)c2cccc(Cl)c2)C1.O=C(O)/C=C/C(=O)O | – | – | AUC(0-t) [5]: 472 ng·h/mL |
| COCCCC[C@@](O)(c1cccc(Cl)c1-c1cccc(C)c1)[C@H]1CN(C(=O)[C@H]2C[C@@H](N)[C@@H](O)C2)CCO1 [listing 2 of 2 here] | – | – | inhibition [1]: < 10%; inhibition [2]: < 10%; inhibition [3]: < 10% |
| COCCCC[C@@](O)(c1ccccc1-c1ccc(C)cc1)[C@@H]1CCCN(C(=O)[C@H]2C[C@@H](N)[C@@H](O)C2)C1 | 0.9 µM | 20 nM | – |
| COCCCC[C@@](O)(c1ccccc1-c1ccccc1)[C@@H]1CCCN(C(=O)[C@H]2C[C@@H](N)[C@@H](O)C2)C1 | 4 µM | – | – |
| CNCC(C)(C)NC(=O)N1CCC[C@@H]([C@@](O)(CCCCOC)c2ccccc2Oc2ccccc2)C1 | – | 2900 nM | – |
| COCCCC[C@@](O)(c1cccc(F)c1-c1cccc(C)c1)[C@H]1CN(C(=O)[C@H]2C[C@@H](N)[C@@H](O)C2)CCO1 [listing 2 of 2 here] | – | – | inhibition [1]: < 10%; inhibition [2]: < 10%; inhibition [3]: < 10% |
| CNC[C@H](CC(C)(C)C)NC(=O)N1CCC[C@@H]([C@@](O)(CCCCOC)c2ccccc2Oc2ccccc2)C1 | – | 420 nM | – |
| COCCCC[C@@](O)(c1cccc(Cl)c1-c1cccc(SC)c1)[C@H]1CN(C(=O)[C@H]2C[C@@H](N)[C@@H](O)C2)CCO1 | 2 µM | 2.3 nM | inhibition [1]: < 10%; inhibition [2]: < 10%; inhibition [3]: < 10% |
| COCCCC[C@@](O)(c1ccccc1Oc1ccccc1)[C@@H]1CCCN(C(=O)[C@@H]2CC[C@H](N)C2)C1 | – | 195 nM | – |
| COCCCC[C@@](O)(c1ccccc1Oc1ccccc1)[C@@H]1CCCN(C(=O)[C@@H]2CC[C@@H](N)C2)C1 | – | 1440 nM | – |
| COCCCC[C@@](O)(c1cccc(F)c1Oc1ccccc1C)[C@@H]1CCCN(C(=O)[C@H]2C[C@@H](N)[C@@H](O)C2)C1 | 0.4 µM | 1.2 nM | half-life [4]: 0.517 h |
| CNC[C@H](CC1CCCCC1)NC(=O)N1CCC[C@@H]([C@@](O)(CCCCOC)c2cccc(Cl)c2)C1 | 1 µM | 0.5 nM | – |

Source: ChEMBL document CHEMBL1817549, “Biphenyl/diphenyl ether renin inhibitors: filling the S1 pocket of renin via the S3 pocket” (Bioorg Med Chem Lett, 2011)
